In data set [1] the test system is K562. The experiment in a line: Induction of apoptosis in human K562 cells assessed as late apoptotic cells at 1000 uM after 3 days by Annexin-V staining-based assay (reference value: 5.96%). The class given is functional.
Data set [2] is described as follows: Antioxidant activity assessed as superoxide anion radical scavenging by photochemiluminescence method relative to trolox using formulation containing O/W. It counts as physicochemical.
The subject of another data set is Trichophyton tonsurans. The data set is described as follows: Antifungal activity against Trichophyton tonsurans Malmsten CBS 483.76 assessed as growth inhibition at 100 ug/ml measured on day 7 by sabouraud dextrose agar diffusion method relative to control. The class given is functional. Conditions: Malmsten CBS 483.76, 168 h, read-out: GI. The method in brief: (§1)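 Dermatophyte strains kept on Sabouraud dextrose agar slants. Mycelium disks (10 mm) from a stationary-phase culture grown at 26 ± 1 °C on cellophane over SDA to log phase, then moved onto SDA containing compound added from DMSO stock at 45 °C (final DMSO 0.1%; DMSO-only controls). Colony diameter measured daily for 7 days. % inhibition = (dex − dex')/dex × 100. Three replicates per concentration; mean of three independent experiments.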
For orientation: In agar diffusion tests the substance spreads into inoculated agar from a disc or well.

For data set [3], the system named is K562. The experiment in a line: Induction of apoptosis in human K562 cells assessed as dead cells at 500 uM after 3 days by Annexin-V staining-based assay (reference value: 1.29%). The class given is functional.
The test system of data set [4] is Nannizzia gypsea. The experiment in a line: Antifungal activity against Nannizzia gypsea (Bodin) Guiart et Grigoraki CBS 286.63 assessed as growth inhibition at 20 ug/ml measured on day 7 by sabouraud dextrose agar diffusion method relative to control. The class given is functional. The method in brief: as §1
The test system of data set [5] is Nannizzia gypsea. The experiment in a line: Antifungal activity against Microsporum gypseum (Bodin) Guiart and Grigorakis IHME 3999 assessed as growth inhibition at 20 ug/ml measured on day 7 by sabouraud dextrose agar diffusion method relative to control. It counts as functional. The method in brief:
as §1

The target of data set [6] is Nuclear factor NF-kappa-B complex (Homo sapiens) (UniProt Q00653+P19838+Q04206). The data set is described as follows: Inhibition of NF-kappaB (unknown origin)/32P-labeled oligonucleotide interaction at 0.1 to 10 mM after 20 mins by electrophoretic mobility shift assay. It counts as protein-complex assay. The method in brief: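 Probe was a double-stranded 32P-labelled oligonucleotide (0.25 ng) in buffer of 10% glycerol, 0.05% NP-40, 10 mM Tris-HCl pH 7.5, 50 mM NaCl, 0.5 mM DTT and 10 mM MgCl2. Compound and probe were bound for 20 min at room temperature, then recombinant NF-kappaB p50 was added for a further 20 min. Samples were run on 6% polyacrylamide in 0.25× TBE at 200 V.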
Sequence of Nuclear factor NF-kappa-B complex (Homo sapiens) (P19838 whole entry, looked up): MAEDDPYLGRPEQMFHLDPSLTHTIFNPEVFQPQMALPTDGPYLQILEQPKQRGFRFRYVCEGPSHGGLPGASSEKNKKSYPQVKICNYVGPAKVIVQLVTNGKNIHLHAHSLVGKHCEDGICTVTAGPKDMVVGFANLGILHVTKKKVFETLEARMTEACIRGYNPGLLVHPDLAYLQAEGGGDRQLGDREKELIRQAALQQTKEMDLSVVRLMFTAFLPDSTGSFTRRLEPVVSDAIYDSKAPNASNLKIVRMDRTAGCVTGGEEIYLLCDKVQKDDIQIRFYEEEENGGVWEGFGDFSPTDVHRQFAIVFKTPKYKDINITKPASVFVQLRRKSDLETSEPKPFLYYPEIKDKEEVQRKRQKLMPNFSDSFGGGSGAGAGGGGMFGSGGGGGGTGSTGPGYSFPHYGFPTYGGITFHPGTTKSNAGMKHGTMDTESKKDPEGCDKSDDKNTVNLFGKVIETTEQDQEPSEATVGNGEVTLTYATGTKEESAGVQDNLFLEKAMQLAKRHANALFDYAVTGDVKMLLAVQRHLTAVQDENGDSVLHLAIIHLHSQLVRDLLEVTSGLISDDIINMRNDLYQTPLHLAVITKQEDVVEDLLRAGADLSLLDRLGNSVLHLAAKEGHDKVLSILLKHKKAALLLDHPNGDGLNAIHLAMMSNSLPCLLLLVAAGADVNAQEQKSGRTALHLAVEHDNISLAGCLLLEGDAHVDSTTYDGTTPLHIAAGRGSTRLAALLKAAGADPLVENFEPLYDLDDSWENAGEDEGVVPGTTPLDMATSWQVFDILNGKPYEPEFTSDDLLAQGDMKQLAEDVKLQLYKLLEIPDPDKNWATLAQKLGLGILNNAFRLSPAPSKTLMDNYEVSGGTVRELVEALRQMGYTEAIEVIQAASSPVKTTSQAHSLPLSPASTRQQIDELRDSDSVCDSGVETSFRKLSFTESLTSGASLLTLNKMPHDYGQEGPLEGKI
Sequence of Nuclear factor NF-kappa-B complex (Homo sapiens) (Q00653 whole entry, looked up): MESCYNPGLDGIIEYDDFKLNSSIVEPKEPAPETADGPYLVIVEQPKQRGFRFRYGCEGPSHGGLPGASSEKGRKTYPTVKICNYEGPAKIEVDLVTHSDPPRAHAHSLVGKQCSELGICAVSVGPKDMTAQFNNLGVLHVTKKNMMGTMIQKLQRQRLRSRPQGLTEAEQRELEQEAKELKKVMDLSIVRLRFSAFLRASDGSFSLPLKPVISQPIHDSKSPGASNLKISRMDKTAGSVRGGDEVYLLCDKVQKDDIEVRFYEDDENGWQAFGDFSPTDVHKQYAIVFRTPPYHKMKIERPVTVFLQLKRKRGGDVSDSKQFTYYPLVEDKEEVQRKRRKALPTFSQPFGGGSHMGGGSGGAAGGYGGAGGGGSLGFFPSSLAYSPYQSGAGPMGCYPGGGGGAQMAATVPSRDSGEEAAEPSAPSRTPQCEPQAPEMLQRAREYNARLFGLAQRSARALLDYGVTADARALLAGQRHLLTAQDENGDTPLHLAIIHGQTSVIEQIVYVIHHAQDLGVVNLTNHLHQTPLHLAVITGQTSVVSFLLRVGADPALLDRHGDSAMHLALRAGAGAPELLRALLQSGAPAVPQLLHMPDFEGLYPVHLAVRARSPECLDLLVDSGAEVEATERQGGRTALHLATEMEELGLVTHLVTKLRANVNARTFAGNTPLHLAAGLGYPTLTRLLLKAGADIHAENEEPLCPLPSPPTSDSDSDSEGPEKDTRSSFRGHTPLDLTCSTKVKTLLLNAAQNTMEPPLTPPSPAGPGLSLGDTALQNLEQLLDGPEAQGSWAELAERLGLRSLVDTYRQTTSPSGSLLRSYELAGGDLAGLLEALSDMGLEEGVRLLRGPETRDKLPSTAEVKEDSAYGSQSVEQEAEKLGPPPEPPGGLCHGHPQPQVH
Sequence of Nuclear factor NF-kappa-B complex (Homo sapiens) (Q04206 whole entry, looked up): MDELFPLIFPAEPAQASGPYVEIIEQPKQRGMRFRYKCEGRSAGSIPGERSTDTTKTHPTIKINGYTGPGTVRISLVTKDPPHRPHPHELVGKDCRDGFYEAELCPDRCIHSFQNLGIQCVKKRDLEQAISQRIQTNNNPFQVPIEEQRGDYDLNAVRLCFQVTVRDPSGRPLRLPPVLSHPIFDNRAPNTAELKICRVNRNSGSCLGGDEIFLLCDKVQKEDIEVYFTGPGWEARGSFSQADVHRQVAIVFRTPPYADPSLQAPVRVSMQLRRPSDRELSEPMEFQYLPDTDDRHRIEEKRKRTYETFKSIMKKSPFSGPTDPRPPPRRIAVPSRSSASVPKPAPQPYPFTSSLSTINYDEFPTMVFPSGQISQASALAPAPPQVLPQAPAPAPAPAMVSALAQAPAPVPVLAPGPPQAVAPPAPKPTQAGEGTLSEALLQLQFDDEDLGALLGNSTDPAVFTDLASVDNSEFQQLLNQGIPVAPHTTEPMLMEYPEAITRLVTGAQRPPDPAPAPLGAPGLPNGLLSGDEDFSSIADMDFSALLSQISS
(A gel shift assay detects complexes by their altered migration in electrophoresis.)

Data set [7] relates to K562. The experiment in a line: Antiproliferative activity against human K562 cells assessed as cell number after 3 days by Coulter counter. Conditions: K562, 72 h.
Data set [8] deals with Trichophyton mentagrophytes. The experiment in a line: Antifungal activity against Trichophyton mentagrophytes (Robin) Blanchard CBS 160.66 assessed as growth inhibition at 20 ug/ml measured on day 7 by sabouraud dextrose agar diffusion method relative to control. It counts as functional. To be noted: (Robin) Blanchard CBS 160.66, 168 h, read-out: GI. The method in brief: as §1

The test system of data set [9] is K562. The experiment in a line: Induction of apoptosis in human K562 cells assessed as live cells at 500 uM after 3 days by Annexin-V staining-based assay (reference value: 87.33%). The class given is functional.
Data set [10] concerns Nannizzia gypsea. The experiment in a line: Antifungal activity against Microsporum gypseum (Bodin) Guiart and Grigorakis IHME 3999 assessed as growth inhibition at 100 ug/ml measured on day 7 by sabouraud dextrose agar diffusion method relative to control. The class given is functional. To be noted: (Bodin) Guiart and Grigorakis IHME 3999, 168 h, read-out: GI. The method in brief: as §1

Data set [11] has as its system K562. The experiment in a line: Induction of apoptosis in human K562 cells assessed as early apoptotic cells at 1000 uM after 3 days by Annexin-V staining-based assay (reference value: 5.41%). The class given is functional.
The subject of data set [12] is K562. The data set is described as follows: Induction of apoptosis in human K562 cells assessed as dead cells at 10 uM after 3 days by Annexin-V staining-based assay (reference value: 1.29%). The class given is functional.
In data set [13] the test system is K562. The data set is described as follows: Induction of apoptosis in human K562 cells assessed as late apoptotic cells at 500 uM after 3 days by Annexin-V staining-based assay (reference value: 5.96%). The class given is functional.

Molecules are shown by their SMILES. The source made the active and inactive calls. The rule behind the calls is not given here.

As for `C[C@@H]1O[C@@H](OC[C@H]2O[C@@H](Oc3c(-c4ccc(O)c(O)c4)oc4cc(O)cc(O)c4c3=O)[C@H](O)[C@@H](O)[C@@H]2O)[C@H](O)[C@H](O)[C@H]1O` [RUTIN], the Activity was 6.15% in the data set on K562 [1]; 5.04 µmol/g in data set [2]; 0.65% with K562 [3]; 88.15% in the data set on K562 [9]; 8.6% in the data set with K562 [11]; 4.05% with K562 [13]. The inhibition of growth at 100 µg/mL with Trichophyton tonsurans stood at 2.8%; with Nannizzia gypsea [10] it was 4.1%. In addition, the “growth inhibition (GI)” value in the data set on Nannizzia gypsea [4] and in the data set with Nannizzia gypsea [5] was “inactive” in each case. Also, in [6], the inhibition entry is “Active”. Besides, in the data set on K562 [7], the IC50 (usually the concentration that gives 50% inhibition) stood at 897 µM. In addition, the inhibition of growth at 20 µg/mL in data set [8] is 0%. Further, the outcome in the data set with K562 [12] was inactive.

The values are drawn from ChEMBL document CHEMBL3352456, “Design, synthesis and biological activity of a novel Rutin analogue with improved lipid soluble properties” (Bioorg Med Chem, 2015).
